The results in this text go back to ChEMBL document CHEMBL3797181, “Structure-Based Optimization of a Small Molecule Antagonist of the Interaction Between WD Repeat-Containing Protein 5 (WDR5) and Mixed-Lineage Leukemia 1 (MLL1)” (J Med Chem, 2016).

Positions of bridges follow the written chain, without caps; N, C: chain ends. Non-standard residues stand in square brackets, D forms with d. Residues, ends and D or L forms follow the SMILES beside them. *: point of attachment. d(αMeK) = C[C@@](N)(CCCCN)C(=O)O; dPhg = N[C@@H](C(=O)O)c1ccccc1; Isobutyryl = CC(C)C(=O)*; Abu = CC[C@H](N)C(=O)O

A short description of data set [1]: Apparent solubility of compound in DMSO. Format: physicochemical.
Data set [2] in a line: Apparent solubility of compound in acetonitrile. The class given is physicochemical.
A short description of data set [3]: Apparent solubility of compound in methanol. Format: physicochemical.
Data set [4] is described as follows: Metabolic stability in mouse liver microsomes assessed as parent compound remaining after 0.5 hrs. The class given is ADME. The following applies: read-out: Stability. For orientation: Liver microsomes are a subcellular fraction often used to study metabolism.
Data set [5] in a line: Bioavailability in NOD/SCID mouse plasma at 30 mg/kg, ip up to 24 hrs. Format: ADME, organism-based.
The nature of data set [6]: Half life in NOD/SCID mouse plasma at 3 mg/kg, iv. The class given is ADME, organism-based. In outline: (§1)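 Female NOD-SCID mice, n = 3 per route, received 3 mg/kg IV or 30 mg/kg IP, with an undosed control group (n = 3). Blood was drawn at 5, 15, 30 min and 1, 2, 4, 6 and 24 h. Plasma was separated by centrifugation and stored at −80 °C until analysis. Cmax, Tmax, t1/2, AUC, Cl and VD were derived.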

Data set [7] is described as follows: AUC in NOD/SCID mouse plasma at 30 mg/kg, ip up to 24 hrs. The class given is ADME, organism-based. Also noted: dose 30 mg/kg, time < 24 hr, route intraperitoneal. In outline:
as §1

The nature of data set [8]: Tmax in NOD/SCID mouse plasma at 3 mg/kg, iv. The class given is ADME, organism-based. In outline: as §1
Data set [9] is described as follows: Cmax in NOD/SCID mouse plasma at 3 mg/kg, iv up to 24 hrs. The class given is ADME, organism-based. Also noted: dose 3 mg/kg, route intravenous. In outline: as §1
Data set [10] can be described thus: Metabolic stability in mouse plasma assessed as parent compound remaining after 0.5 hrs. Format: ADME, cell-free. The following applies: read-out: Stability.
Data set [11] is described as follows: Apparent permeability from basolateral to apical side in human Caco2 cells. Format: ADME, cell-based. The following applies: Caco-2. (Caco-2 monolayers are a common model of the intestinal barrier.)
Data set [12] in a line: Apparent permeability from apical to basolateral side in human Caco2 cells. Format: ADME, cell-based. Conditions: Caco-2.
A short description of data set [13]: AUC in NOD/SCID mouse plasma at 3 mg/kg, iv up to 24 hrs. Format: ADME, organism-based. Also noted: time < 24 hr, dose 3 mg/kg, route intravenous. In outline: as §1
Data set [14] is described as follows: Clearance in NOD/SCID mouse plasma at 3 mg/kg, iv up to 24 hrs. Format: ADME, organism-based. In outline:
as §1

Data set [15] in a line: Tmax in NOD/SCID mouse plasma at 30 mg/kg, ip. Format: ADME, organism-based. In outline:
as §1

Data set [16] can be described thus: Cmax in NOD/SCID mouse plasma at 30 mg/kg, ip up to 24 hrs. Also noted: dose 30 mg/kg, route intraperitoneal. Format: ADME, organism-based. In outline: as §1
A short description of data set [17]: Volume of distribution in NOD/SCID mouse plasma at 3 mg/kg, iv up to 24 hrs. The class given is ADME, organism-based. In outline:
as §1

Data set [18] can be described thus: Growth inhibition of human MOLM13 cells assessed as reduction in cell viability after 3 days. Format: functional. The following applies: MOLM-13, 72 h.
Data set [19] in a line: Growth inhibition of human KOPN8 cells assessed as reduction in cell viability after 3 days. Format: functional. The following applies: KOPN-8, 72 h.
Data set [20] concerns MV4-11. The data set can be described thus: Growth inhibition of human MV4-11 cells assessed as reduction in cell viability after 3 days. Format: functional. Conditions: MV4-11, 72 h.

For `Cc1cccc(C(=O)Nc2cc(-c3cccc(N4CCCC4)c3)ccc2N2CCN(C)CC2)c1`, the solubility entry in [1], in data set [2] and in [3] was “soluble” each time.
Take `CN1CCN(c2ccc(-c3cccc(CN4CCOCC4)c3)cc2NC(=O)c2c[nH]c(=O)cc2C(F)(F)F)CC1`: the remaining at 0.5 h was determined as 85% in [4] and 100% in data set [10]. Also, the bioavailability in data set [5] came out at 67%. Also, in data set [6], the half-life is 287 min. The AUC at 24 h in [7] amounted to 6810 ng·h/mL; in [13], 1010 ng·h/mL. Also, the time to peak (Tmax) was 5 min in data set [8] and 15 min in data set [15]. Moreover, the Cmax in data set [9] is 1.26 µM; in [16], 6.85 µM. Further, in data set [11], the Papp B→A turned out to be 16.8 ×10⁻⁶ cm/s. For the same compound, the apparent permeability from apical to basolateral (Papp A→B) in data set [12] turned out to be 0.1 ×10⁻⁶ cm/s. In addition, the clearance in [14] is 53.9 mL/min/kg. This compound also came in with a volume of distribution (Vd) in [17] of 15.6 L/kg.
As to `Cc1cccc(C(=O)Nc2cc(-c3ccccc3CN3CCOCC3)ccc2N2CCN(C)CC2)c1`, the solubility entry in [1], in data set [2] and in data set [3] was “soluble” throughout.
With `Cc1cccc(C(=O)Nc2cc(-c3ccc(N4CCCC4)cc3)ccc2N2CCN(C)CC2)c1`, the solubility entry in data set [1], in data set [2] and in [3] was “soluble” throughout.
Regarding `Cc1cccc(C(=O)Nc2cc(-c3cccc(CN4CCOCC4)c3)ccc2N2CCN(C)CC2)c1`, the solubility entry in data set [1], in data set [2] and in [3] was “soluble” in each case.
As to `CC[C@@H]1NC(=O)[C@H](CCCNC(=N)N)NC(=O)[C@](C)(NC(=O)C(C)C)CCCCNC(=O)[C@@H](c2ccccc2)NC1=O` (Isobutyryl-[d(αMeK)]R[Abu][dPhg]; lactam 1-C), the values for the 50% growth inhibitory concentration (GI50) in data set [18], in data set [19] and in [20] were 24 µM, 29.7 µM and 12.4 µM, respectively.
Take `Cc1cccc(C(=O)Nc2cc(-c3cccc4c3OCC4)ccc2N2CCN(C)CC2)c1`: the solubility result in data set [1], in data set [2] and in [3] was “soluble” in each case.
For `Cc1cccc(C(=O)Nc2cc(-c3ccc4c(c3)CCO4)ccc2N2CCN(C)CC2)c1`, the solubility result in data set [1], in data set [2] and in data set [3] was “soluble” in each case.
In the case of `Cc1cccc(C(=O)Nc2cc(-c3ccc(CN4CCOCC4)cc3)ccc2N2CCN(C)CC2)c1`, the solubility entry in data set [1], in [2] and in [3] was “soluble” each time.

One may read the bioavailability as the share of a dose that reaches the circulation, judged against a reference dose that is usually intravenous. In general, half-life refers to how long it takes for the measured level to halve. Low values mean rapid decline, high ones slow decline. The term AUC denotes concentration integrated over time. Lower therefore signals less exposure. Broadly, the Tmax is the time from dosing to the highest level. As a reminder, the Cmax is the peak of the concentration-time curve. For orientation: Papp B→A means how fast a substance crosses the layer from the basolateral side. What is called Papp A→B is how fast a substance crosses the layer from the apical side. In general, clearance refers to the rate of elimination divided by the concentration. A lower clearance goes with a low capacity for elimination. In general, Vd refers to a proportionality between amount in the body and measured concentration, not a real space. Higher therefore signals wide distribution into tissue. In general, GI50 refers to the concentration that inhibits growth by half.
